Source: ChEMBL document CHEMBL1122741, “Substituted 5,6-dihydrofuro[3,2-f]-1,2-benzisoxazole-6-carboxylic acids: high-ceiling diuretics with uricosuric activity” (J Med Chem, 1984)
Calls of active or inactive are those of the source. The rule behind the calls is not given here.

What was measured:
Mus musculus [1] = experiment: ED6 (natriuretic potency) is the oral dose(mg/kg) required to produce an excretion of 6 milliequivalents of Na+per kilogram during 0-4 hr in male mice (Highest dose tested was 50 mg/kg); Inactive; assay type: functional, organism-based; set-up: dose 50 mg/kg
In short: (§1)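 Male mice, 16-30 g, fed ad libitum beforehand. Compound in 0.2% hydroxypropylmethylcellulose given po at 10 mL/kg, then 0.9% saline po at 3% of body weight. Five mice pooled per metabolism cage, four cages per dose. Combined urine collected 0-4 h and assayed for Na+, K+, Cl-, uric acid as mequiv/kg per cage. ED6 from regression of Na+ against log dose.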

Rattus norvegicus [2] = experiment: ED2(natriuretic potency) is the oral dose(mg/kg) required to produce an excretion of 2 milliequivalents of Na+per kilogram during 0-4 hr in female rats (Highest dose tested was 100 mg/kg); assay type: functional
In short: (§2)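 Female Sprague-Dawley rats, 175-225 g, on sucrose and water for 18 h, given 5 mg DOCA sc 2 h before dosing. Compound in 0.2% methylcellulose given by gavage at 2 mL/kg, then a 30 mL/kg load of 0.34% NaCl/0.69% KCl. Individual metabolism cages, urine collected 0-4 h for Na+, K+, Cl-. Two-stage two-dose screen at 2 rats/dose, then at least four doses at 4 rats/dose. ED2 taken from regression of Na+ excretion against log dose.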

Mus musculus [3] = experiment: ED6 (natriuretic potency) is the oral dose(mg/kg) required to produce an excretion of 6 milliequivalents of Na+per kilogram during 0-4 hr in male mice (Highest dose tested was 50 mg/kg); assay type: functional; in short: as §1
Canis familiaris [4] = experiment: ED5(natriuretic potency) is the oral dose(mg/kg) required to produce an excretion of 5 milliequivalents of Na+per kilogram during 0-6 hr in female dogs (Highest dose tested was 30 mg/kg); Inactive; assay type: functional, organism-based; set-up: dose 30 mg/kg; conditions: Canis lupus familiaris
In short: (§3)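 Female dogs, conscious, one oral dose per dog per experiment. Urine collected and centrifuged; venous plasma drawn at each collection time. Samples assayed for Na+, K+, Cl-, urate and glucose by standard methods. Cumulative Na+ output expressed as mequiv/kg over 6 h, at least two dogs/dose. ED5 read from regression of Na+ excretion against log dose.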

Canis familiaris [5] = experiment: Na+ excretion mequiv/kg in 6 conscious female dogs administered perorally during 0-6 hr; assay type: ADME, organism-based, Canis lupus familiaris; conditions: dog, in vivo, po
In short: (§4)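 Conscious female dogs dosed at 3 mg/kg po, except one reference at 10 mg/kg, one dose per dog. Urine collected to 6 h and centrifuged; heparinized venous plasma taken at each collection. Na+ and urate measured by standard methods, mean ± SEM over 0-6 h. Compared with vehicle by ANOVA/Duncan's test or unpaired t test.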

Mus musculus [6] = experiment: Na+ excretion mequiv/kg in saline-loaded mice administered at a dose 250 […] perorally; assay type: ADME, organism-based; conditions: in vivo, po
In short: (§5)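 Saline-loaded male mice, 16-30 g. Compound po in 0.2% hydroxypropylmethylcellulose at 10 mL/kg, vehicle alone for controls, followed by 0.9% saline po at 3% of body weight. Doses were 0.3-250 mg/kg po. Five mice per metabolism cage, four cages per dose, pooled urine collected for 4 h. Na+ reported as mean ± SEM mequiv/kg; ANOVA with Duncan's test or unpaired t test against control.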

Mus musculus [7] = experiment: Na+ excretion mequiv/kg in saline-loaded mice administered at a dose 50 […] perorally; assay type: ADME, organism-based; conditions: in vivo, po; in short: as §5
[8] = urate excreted in 4 Cebus monkey''s during 0-6 hr; assay type: ADME; conditions: in vivo
In short: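 Male and female Cebus monkeys, 4-6 per group, fasted for 6 h after dosing, water ad libitum. 20 mg/kg in 0.2% hydroxypropylmethylcellulose at 1.0 mL/kg by nasogastric tube, then water load of 5% body weight. Urine collected in metabolism pans at 2, 6 and 24 h and assayed for uric acid. Urate in mg/kg over 0-6 h, mean ± SEM.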

Canis familiaris [9] = species: Canis familiaris; experiment: urate excreted in 6 female dogs during 0-6 hr; assay type: ADME, organism-based, Canis lupus familiaris; conditions: dog, in vivo; in short: as §4
Mus musculus [10] = experiment: Na+ excretion mequiv/kg in saline-loaded mice administered at a dose 10 […] perorally; assay type: ADME, organism-based; conditions: in vivo, po; in short: as §5
Canis familiaris [11] = experiment: ED5(natriuretic potency) is the oral dose(mg/kg) required to produce an excretion of 5 milliequivalents of Na+per kilogram during 0-6 hr in female dogs (Highest dose tested was 30 mg/kg); assay type: functional, Canis lupus familiaris; in short: as §3
Rattus norvegicus [12] = experiment: ED2(natriuretic potency) is the oral dose(mg/kg) required to produce an excretion of 2 milliequivalents of Na+per kilogram during 0-4 hr in female rats (Highest dose tested was 100 mg/kg); Inactive; assay type: functional, organism-based; set-up: dose 100 mg/kg; in short: as §2

Compound | ED6 (Mus musculus [1]) | ED2 (Rattus norvegicus [2]) | ED6 (Mus musculus [3]) | also measured
O=C(O)C1Cc2cc3c(-c4ccccc4Cl)noc3c(Cl)c2O1 (stereo not drawn) | inactive | 22.5 mg/kg | – | –
CCc1noc2c(Cl)c3c(cc12)CC(C(=O)O)O3 (stereo not drawn) | – | 3.8 mg/kg | 6.8 mg/kg | ED5 (Canis familiaris [4]): inactive
O=C(O)C1Cc2cc3c(-c4cccs4)noc3c(Cl)c2O1 (stereo not drawn) | inactive | >100 mg/kg | – | –
O=C(O)COc1ccc(C(=O)c2cccs2)c(Cl)c1Cl | – | – | – | Na+ excretion (Canis familiaris [5]): 1.54 m equiv kg-1; Na+ excretion (Mus musculus [6]): 7.7 m equiv kg-1; Na+ excretion (Mus musculus [7]): 6.3 m equiv kg-1; Excretion [8]: 11.81 mg/kg; Excretion (Canis familiaris [9]): 0.8 mg/kg; Na+ excretion (Mus musculus [10]): 3.7 m equiv kg-1
O=C(O)C1Cc2cc3c(-c4ccccc4)noc3c(Cl)c2O1 (stereo not drawn) | – | 27.3 mg/kg | 55 mg/kg | ED5 (Canis familiaris [11]): 13.5 mg/kg
O=C(O)C1Cc2cc3c(-c4ccc(F)cc4)noc3c(Cl)c2O1 (stereo not drawn) | – | 7.3 mg/kg | 66 mg/kg | –
COc1c2c(cc3c(-c4ccccc4F)noc13)CC(C(=O)O)O2 (stereo not drawn) | inactive | 210 mg/kg | – | –
O=C(O)C1Cc2cc3c(-c4ccccc4F)noc3cc2O1 (stereo not drawn) | – | – | 100 mg/kg | ED2 (Rattus norvegicus [12]): inactive
Cc1c2c(cc3c(-c4ccccc4F)noc13)CC(C(=O)O)O2 (stereo not drawn) | – | >100 mg/kg | 7.25 mg/kg | ED5 (Canis familiaris [11]): 0.79 mg/kg
Cc1ccccc1-c1noc2c(Cl)c3c(cc12)CC(C(=O)O)O3 (stereo not drawn) | – | 14.3 mg/kg | 8.4 mg/kg | –
NC(=O)C1Cc2cc3c(-c4ccccc4F)noc3c(Cl)c2O1 (stereo not drawn) | – | – | 39 mg/kg | ED2 (Rattus norvegicus [12]): inactive
O=C(O)C1Cc2cc3c(-c4cccc(F)c4)noc3c(Cl)c2O1 (stereo not drawn) | inactive | 63 mg/kg | – | –
Cc1noc2c(Cl)c3c(cc12)CC(C(=O)O)O3 (stereo not drawn) | inactive | 40 mg/kg | – | –
